{
  "source": "paper PMC6287304",
  "about": "(Antiviral Chemistry & Chemotherapy, 2018)",
  "assay_type_in_all_cases": "biochemical",
  "key": {"[1]": {"target": "DNA pol β (Homo sapiens, UniProt P06746)", "assay": "DNA polymerase inhibition, DNA pol β", "settings": "read-out: IC50 DNA pol β dGTP; calf thymus DNA, radiolabeled [3H]dGTP"}, "[2]": {"target": "T1, HCMV DNA pol (Human cytomegalovirus, UniProt P08546)", "T1 sequence (P08546 1-1242)": "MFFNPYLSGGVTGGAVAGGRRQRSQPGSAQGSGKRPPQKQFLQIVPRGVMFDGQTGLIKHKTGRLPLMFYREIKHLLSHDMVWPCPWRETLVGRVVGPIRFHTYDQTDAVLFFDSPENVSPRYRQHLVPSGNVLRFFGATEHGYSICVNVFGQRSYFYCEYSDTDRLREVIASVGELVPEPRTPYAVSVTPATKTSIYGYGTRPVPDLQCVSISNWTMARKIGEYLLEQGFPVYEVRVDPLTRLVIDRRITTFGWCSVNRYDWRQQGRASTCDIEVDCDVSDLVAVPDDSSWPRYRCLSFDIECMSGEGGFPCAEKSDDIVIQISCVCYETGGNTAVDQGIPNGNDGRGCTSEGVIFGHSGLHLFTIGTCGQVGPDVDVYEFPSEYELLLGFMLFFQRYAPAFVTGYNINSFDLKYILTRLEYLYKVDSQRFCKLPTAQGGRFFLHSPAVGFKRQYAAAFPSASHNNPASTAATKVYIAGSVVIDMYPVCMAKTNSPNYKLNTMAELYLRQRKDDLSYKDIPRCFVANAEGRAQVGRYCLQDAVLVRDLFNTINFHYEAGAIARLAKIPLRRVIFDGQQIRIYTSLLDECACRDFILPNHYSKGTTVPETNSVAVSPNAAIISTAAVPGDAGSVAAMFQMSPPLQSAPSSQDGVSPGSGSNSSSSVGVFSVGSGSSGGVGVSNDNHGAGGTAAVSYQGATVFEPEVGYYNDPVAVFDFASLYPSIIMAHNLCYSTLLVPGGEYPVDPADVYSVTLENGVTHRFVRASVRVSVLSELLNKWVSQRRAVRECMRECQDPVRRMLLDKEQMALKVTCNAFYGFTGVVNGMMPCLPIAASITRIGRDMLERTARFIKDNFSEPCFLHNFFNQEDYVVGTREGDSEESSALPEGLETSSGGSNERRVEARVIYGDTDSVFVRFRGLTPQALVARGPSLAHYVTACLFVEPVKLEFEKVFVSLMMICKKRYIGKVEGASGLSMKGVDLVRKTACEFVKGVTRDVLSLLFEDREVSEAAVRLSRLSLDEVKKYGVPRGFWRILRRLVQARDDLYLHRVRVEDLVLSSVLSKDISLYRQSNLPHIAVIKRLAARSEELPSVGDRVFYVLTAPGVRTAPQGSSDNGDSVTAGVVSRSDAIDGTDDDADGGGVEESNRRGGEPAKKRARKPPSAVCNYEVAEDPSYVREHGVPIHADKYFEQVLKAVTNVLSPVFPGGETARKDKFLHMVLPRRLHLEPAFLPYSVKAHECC", "assay": "DNA polymerase inhibition, HCMV DNA pol", "settings": "calf thymus DNA", "how_it_was_run": "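Recombinant or source enzyme not specified. HCMV DNA polymerase reaction uses activated calf thymus DNA as template/primer, 100 uM of each of three unlabeled dNTPs, and 0.5 uM rate-limiting tritium-labeled dNTP ([3H]dGTP or [3H]dTTP, as competitive substrate). The diphosphate form of the test compound is added in serial dilutions, up to 100 uM.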"}, "[3]": {"target": "T2, DNA pol α (Homo sapiens, UniProt P09884)", "T2 sequence (P09884 1-1462)": "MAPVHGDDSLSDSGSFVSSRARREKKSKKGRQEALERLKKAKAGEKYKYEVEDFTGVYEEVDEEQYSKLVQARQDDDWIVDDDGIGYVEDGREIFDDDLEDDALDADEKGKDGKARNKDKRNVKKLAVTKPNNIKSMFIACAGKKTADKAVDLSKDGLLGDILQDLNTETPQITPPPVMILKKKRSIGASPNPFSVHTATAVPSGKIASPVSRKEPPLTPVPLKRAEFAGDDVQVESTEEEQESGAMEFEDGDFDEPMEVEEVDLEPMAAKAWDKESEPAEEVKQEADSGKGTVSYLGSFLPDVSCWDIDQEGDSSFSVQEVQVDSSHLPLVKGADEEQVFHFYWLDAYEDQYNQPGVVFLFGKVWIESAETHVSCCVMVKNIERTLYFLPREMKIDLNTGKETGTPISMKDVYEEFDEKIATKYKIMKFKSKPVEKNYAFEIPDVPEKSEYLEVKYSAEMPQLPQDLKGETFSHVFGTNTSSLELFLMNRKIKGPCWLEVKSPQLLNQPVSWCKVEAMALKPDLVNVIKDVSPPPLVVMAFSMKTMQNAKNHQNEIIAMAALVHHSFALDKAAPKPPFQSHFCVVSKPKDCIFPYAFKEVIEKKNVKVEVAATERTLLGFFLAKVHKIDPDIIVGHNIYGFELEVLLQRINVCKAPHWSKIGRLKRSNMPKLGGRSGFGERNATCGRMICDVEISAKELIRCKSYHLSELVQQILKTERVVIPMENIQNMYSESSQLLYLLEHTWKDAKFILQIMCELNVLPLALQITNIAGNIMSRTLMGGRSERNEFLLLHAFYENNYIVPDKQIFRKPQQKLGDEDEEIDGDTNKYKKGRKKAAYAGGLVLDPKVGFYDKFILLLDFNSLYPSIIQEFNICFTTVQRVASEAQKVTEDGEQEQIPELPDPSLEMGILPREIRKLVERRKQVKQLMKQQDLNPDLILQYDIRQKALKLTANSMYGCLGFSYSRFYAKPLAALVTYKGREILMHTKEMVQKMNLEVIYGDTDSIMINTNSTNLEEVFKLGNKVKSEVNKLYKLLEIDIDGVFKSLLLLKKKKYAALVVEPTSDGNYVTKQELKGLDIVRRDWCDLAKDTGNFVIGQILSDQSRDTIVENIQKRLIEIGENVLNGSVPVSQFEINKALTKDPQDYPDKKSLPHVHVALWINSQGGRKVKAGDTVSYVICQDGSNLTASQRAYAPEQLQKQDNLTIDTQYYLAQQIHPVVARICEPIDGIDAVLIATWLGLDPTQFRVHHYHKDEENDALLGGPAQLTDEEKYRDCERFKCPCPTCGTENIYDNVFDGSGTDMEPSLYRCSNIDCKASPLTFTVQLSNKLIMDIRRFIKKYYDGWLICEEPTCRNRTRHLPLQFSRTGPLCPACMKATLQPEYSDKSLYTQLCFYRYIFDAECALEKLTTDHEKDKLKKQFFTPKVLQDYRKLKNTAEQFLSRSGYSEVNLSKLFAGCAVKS", "assay": "DNA polymerase inhibition, DNA pol α", "settings": "read-out: IC50 DNA pol α dGTP; calf thymus DNA, radiolabeled [3H]dGTP"}},
  "note": "Like-named read-outs stand apart in the source and are kept apart here.",
  "data": [
    {"compound": "O=C(O)P(=O)(O)O", "note": "[PFA pyrophosphate]", "values": [
      {"measurement": "IC50", "setting": "[1]", "value": "> 100", "unit": "µM"},
      {"measurement": "IC50", "setting": "[2]; read-out: IC50 HCMV DNA pol dGTP, radiolabeled [3H]dGTP", "value": "7 ± 0.7", "unit": "µM"},
      {"measurement": "IC50", "setting": "[2]; read-out: IC50 HCMV DNA pol dTTP, radiolabeled [3H]dTTP", "value": "9.4 ± 6", "unit": "µM"},
      {"measurement": "IC50", "setting": "[3]", "value": "56 ± 12", "unit": "µM"}
    ]}
  ]
}
